In ChEMBL document CHEMBL4732095, “Novel naphthylamide derivatives as dual-target antifungal inhibitors: Design, synthesis and biological evaluation” (Eur J Med Chem, 2021):

Key:
Assay type in all cases: functional
Nakaseomyces glabratus = assay: Antifungal activity against Candida glabrata ATCC 0001 assessed as inhibition of microbial growth by NCCLS protocol based method
Outline: (§1)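 Broth MIC50 determined following NCCLS guidelines in Sabouraud medium, with fungal suspension in 24-well format. Compound tested at 0.0625, 0.125, 0.5, 1, 2, 4, 8 and 16 μg/mL. Plates cultured statically at 35 °C. MIC50 is the lowest concentration giving 50% growth inhibition. Naftifine and fluconazole served as positive controls.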

Candida albicans [1] = assay: Antifungal activity against Candida albicans ATCC 10231 assessed as inhibition of microbial growth by NCCLS protocol based method; outline: as §1
Pichia kudriavzevii = assay: Antifungal activity against Candida krusei ATCC 6258 assessed as inhibition of microbial growth by NCCLS protocol based method; outline: as §1
Aspergillus fumigatus = assay: Antifungal activity against Aspergillus fumigatus KM8001 assessed as inhibition of microbial growth by NCCLS protocol based method; outline: as §1
Candida tropicalis = assay: Antifungal activity against Candida tropicalis ATCC 1369 assessed as inhibition of microbial growth by NCCLS protocol based method; outline: as §1
Candida albicans [2] = assay: Antifungal activity against fluconazole-resistant Candida albicans 632 assessed as inhibition of microbial growth by NCCLS protocol based method
Candida albicans [3] = assay: Antifungal activity against fluconazole-resistant Candida albicans CaR assessed as inhibition of microbial growth by NCCLS protocol based method
Candida albicans [4] = assay: Antifungal activity against fluconazole-resistant Candida albicans 904 assessed as inhibition of microbial growth by NCCLS protocol based method
Candida albicans [5] = assay: Antifungal activity against fluconazole-resistant Candida albicans 17# assessed as inhibition of microbial growth by NCCLS protocol based method
Candida albicans [6] = assay: Antifungal activity against fluconazole-resistant Candida albicans 901 assessed as inhibition of microbial growth by NCCLS protocol based method

SMILES	MIC50 (Nakaseomyces glabratus) [µg/mL]	MIC50 (Candida albicans [1]) [µg/mL]	MIC50 (Pichia kudriavzevii) [µg/mL]	MIC50 (Aspergillus fumigatus) [µg/mL]	MIC50 (Candida tropicalis) [µg/mL]	MIC50 (Candida albicans [2]) [µg/mL]	MIC50 (Candida albicans [3]) [µg/mL]	MIC50 (Candida albicans [4]) [µg/mL]	MIC50 (Candida albicans [5]) [µg/mL]	MIC50 (Candida albicans [6]) [µg/mL]
CN(CC(=O)Nc1ccncc1)C(=O)c1cccc2ccccc12	0.5	0.5	0.5	8	1					
CN(CC(=O)NC(Cn1ccnc1)C(=O)c1ccccc1)C(=O)c1cccc2ccccc12 (stereo not given)	0.25	0.5	0.5	8	0.25					
CC(C)C(NC(=O)c1ccc2ccccc2c1)C(=O)NC(Cn1ccnc1)C(=O)c1ccccc1 (stereo not given)	1	0.5	1	> 16	0.5					
CN(CC(=O)NCc1cccnc1)C(=O)c1ccc2ccccc2c1	0.5	0.5	0.25	> 16	0.25					
CC(C)C(NC(=O)c1cccc2ccccc12)C(=O)NC(Cn1ccnc1)C(=O)c1ccccc1 (stereo not given)	0.5	0.25	1	> 16	0.5					
O=C(NC(Cn1ccnc1)C(=O)NC1CCCCC1)c1ccc2ccccc2c1 (stereo not given)	0.25	0.5	0.5	> 16	0.5					
CN(CC(=O)Nc1cccnc1)C(=O)c1cccc2ccccc12	0.25	0.25	0.5	> 16	0.25					
O=C(NC(Cn1ccnc1)C(=O)NC1CCCC1)c1ccc2ccccc2c1 (stereo not given)	0.25	0.25	1	8	0.5					
CN(CC(=O)NCc1cccnc1)C(=O)c1cccc2ccccc12	2	0.5	0.5	> 16	0.25					
O=C(NC(Cn1ccnc1)C(=O)NC1CCCC1)c1cccc2ccccc12 (stereo not given)	2	0.5	0.5	> 16	0.5					
CN(CC(=O)Nc1cccnc1)C(=O)c1ccc2ccccc2c1	0.25	0.125	0.25	4	0.125	> 16	4	> 16	8	> 16
O=C(CNC(=O)c1cccc2ccccc12)NC(Cn1ccnc1)C(=O)c1ccccc1 (stereo not given)	0.25	0.25	0.5	8	0.125					
CN(CC(=O)NC(Cn1ccnc1)C(=O)c1ccccc1)C(=O)c1ccc2ccccc2c1 (stereo not given)	0.25	0.125	0.25	8	0.25					
